ChEMBL document CHEMBL4834403, “Design and Synthesis of Novel Epigenetic Inhibitors Targeting Histone Deacetylases, DNA Methyltransferase 1, and Lysine Methyltransferase G9a with In Vivo Efficacy in Multiple Myeloma” (J Med Chem, 2021)
Calls of active or inactive are those of the source. The calls are words filed in the database; no cut-off is given here.

Columns and labels:
Histone deacetylase 1 = Histone deacetylase 1 (Homo sapiens, UniProt Q13547); test: Inhibition of full length human C-terminal His-tagged/C-terminal Flag-tagged HDAC1 using fluorogenic acetylated peptide as substrate incubated for 30 mins by fluorescence plate reader assay
Histone deacetylase 2 = Histone deacetylase 2 (Homo sapiens, UniProt Q92769)
[1] = target: Histone deacetylase 3/Nuclear receptor corepressor 2 (HDAC3/NCoR2) (Homo sapiens, UniProt O15379); test: Inhibition of full length human C-terminal His-tagged HDAC3/human N-terminal GST-agged NCOR2 using fluorogenic acetylated peptide as substrate incubated for 30 mins by fluorescence plate reader assay; format: protein-complex assay
[2] = target: T1, Protein deacetylase HDAC6 (Homo sapiens, UniProt Q9UBN7); test: Inhibition of full length human N-terminal GST-tagged HDAC6 using fluorogenic acetylated peptide as substrate incubated for 30 mins by fluorescence plate reader assay
T1 sequence (Q9UBN7 whole entry): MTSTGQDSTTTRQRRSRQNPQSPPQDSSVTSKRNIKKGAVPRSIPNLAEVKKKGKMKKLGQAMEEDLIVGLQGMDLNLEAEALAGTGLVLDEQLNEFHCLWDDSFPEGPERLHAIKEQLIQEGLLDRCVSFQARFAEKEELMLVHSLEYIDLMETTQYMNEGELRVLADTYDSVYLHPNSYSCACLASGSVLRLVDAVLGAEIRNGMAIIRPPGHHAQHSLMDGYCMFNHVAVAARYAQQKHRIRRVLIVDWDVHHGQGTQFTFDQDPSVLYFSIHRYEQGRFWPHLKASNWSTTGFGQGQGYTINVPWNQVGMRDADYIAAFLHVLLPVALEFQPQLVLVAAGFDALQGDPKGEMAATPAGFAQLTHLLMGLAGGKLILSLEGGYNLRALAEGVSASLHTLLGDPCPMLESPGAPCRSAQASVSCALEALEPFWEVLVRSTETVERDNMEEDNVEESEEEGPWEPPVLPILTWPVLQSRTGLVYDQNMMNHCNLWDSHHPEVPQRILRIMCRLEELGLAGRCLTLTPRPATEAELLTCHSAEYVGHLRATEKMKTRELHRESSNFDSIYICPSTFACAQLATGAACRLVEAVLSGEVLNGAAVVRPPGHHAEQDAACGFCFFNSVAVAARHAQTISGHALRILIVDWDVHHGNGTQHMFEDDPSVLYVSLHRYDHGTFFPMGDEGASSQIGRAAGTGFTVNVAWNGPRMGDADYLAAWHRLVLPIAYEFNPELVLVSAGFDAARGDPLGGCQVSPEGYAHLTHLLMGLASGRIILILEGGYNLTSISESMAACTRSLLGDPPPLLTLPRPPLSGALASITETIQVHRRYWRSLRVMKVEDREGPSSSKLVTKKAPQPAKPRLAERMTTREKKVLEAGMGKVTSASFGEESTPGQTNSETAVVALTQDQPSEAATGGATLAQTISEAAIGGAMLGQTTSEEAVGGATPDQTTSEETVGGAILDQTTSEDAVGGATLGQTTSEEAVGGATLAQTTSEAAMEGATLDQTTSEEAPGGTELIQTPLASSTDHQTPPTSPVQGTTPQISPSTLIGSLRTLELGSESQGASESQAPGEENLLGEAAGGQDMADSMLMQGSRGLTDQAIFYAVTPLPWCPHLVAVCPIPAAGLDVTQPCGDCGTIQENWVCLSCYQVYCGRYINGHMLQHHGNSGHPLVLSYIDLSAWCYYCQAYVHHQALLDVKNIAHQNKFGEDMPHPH

MM1.S = test: Antiproliferative activity against human MM1.S cells assessed as inhibition of cell proliferation measured up to 72 hrs by CellTiter96 Aqueous one reagent based assay; format: functional
THLE-2 = test: Cytotoxicity against human THLE-2 cells assessed as decrease in cell viability measured after 72 hrs by Vialight-plus cell proliferation assay; format: cell-based; settings: thle-2, 72 h
Summary of the method: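 Human THLE-2 cells exposed to compound for 72 h. Cytotoxicity reported as LC50 and pLC50, averaged from at least two independent experiments on different days.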

[3] = target: T2, Histone-lysine N-methyltransferase EHMT2 (Homo sapiens, UniProt Q96KQ7); test: Inhibition of human G9a enzyme using histone monomethyl-H3K9 peptide as substrate incubated for 1 hr in presence of SAM by TR-FRET assay
T2 sequence (Q96KQ7 whole entry): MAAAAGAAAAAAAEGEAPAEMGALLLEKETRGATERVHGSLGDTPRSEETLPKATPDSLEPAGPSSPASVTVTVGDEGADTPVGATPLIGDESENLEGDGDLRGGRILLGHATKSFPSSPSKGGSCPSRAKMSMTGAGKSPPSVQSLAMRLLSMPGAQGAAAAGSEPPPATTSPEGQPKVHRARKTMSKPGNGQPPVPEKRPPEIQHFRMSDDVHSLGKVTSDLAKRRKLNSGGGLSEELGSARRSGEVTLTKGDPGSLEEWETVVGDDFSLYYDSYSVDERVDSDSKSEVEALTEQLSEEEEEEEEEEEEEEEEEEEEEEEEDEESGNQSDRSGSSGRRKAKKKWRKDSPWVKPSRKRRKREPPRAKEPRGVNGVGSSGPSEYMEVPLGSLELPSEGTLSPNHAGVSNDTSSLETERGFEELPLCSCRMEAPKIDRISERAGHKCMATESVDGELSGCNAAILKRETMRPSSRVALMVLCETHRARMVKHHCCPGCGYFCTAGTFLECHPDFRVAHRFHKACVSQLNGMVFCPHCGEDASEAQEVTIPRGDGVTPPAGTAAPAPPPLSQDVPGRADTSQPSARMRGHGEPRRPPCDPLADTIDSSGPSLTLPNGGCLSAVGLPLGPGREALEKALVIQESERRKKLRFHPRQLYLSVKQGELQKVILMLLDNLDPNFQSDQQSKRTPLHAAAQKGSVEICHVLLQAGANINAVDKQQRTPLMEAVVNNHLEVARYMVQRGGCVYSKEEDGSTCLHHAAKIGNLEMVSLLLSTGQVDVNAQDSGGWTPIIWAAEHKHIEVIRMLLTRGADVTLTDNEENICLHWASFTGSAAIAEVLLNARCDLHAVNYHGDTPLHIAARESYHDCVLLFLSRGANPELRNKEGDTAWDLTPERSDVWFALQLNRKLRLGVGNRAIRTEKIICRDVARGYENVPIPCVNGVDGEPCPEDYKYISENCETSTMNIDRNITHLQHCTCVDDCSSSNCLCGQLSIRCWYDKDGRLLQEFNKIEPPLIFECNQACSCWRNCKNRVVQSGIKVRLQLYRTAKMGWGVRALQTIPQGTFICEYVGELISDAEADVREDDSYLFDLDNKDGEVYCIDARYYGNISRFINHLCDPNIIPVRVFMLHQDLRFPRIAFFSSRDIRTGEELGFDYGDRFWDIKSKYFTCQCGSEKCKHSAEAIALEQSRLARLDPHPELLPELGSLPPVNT

[4] = target: DNA (cytosine-5)-methyltransferase 1 (Homo sapiens, UniProt P26358); test: Inhibition of human DNMT1 enzyme using polydeoxy-inosine polydeoxy-cytosine DNA as substrate incubated for 15 mins in presence of SAM by TR-FRET assay
[5] = target: T3, Histone-lysine N-methyltransferase EHMT2 (Homo sapiens) (UniProt Q96KQ7); test: Inhibition of G9A in human MM1.S cells assessed as decrease in H3K9Me2 levels up to 50 uM after 48 hrs by Western blot analysis; format: cell-based; settings: dose microM <=50, time 48.0 hrs
T3 sequence (whole entry): T2 sequence (Q96KQ7 whole entry)
Summary of the method: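 MM1.S cells exposed 48 h across a concentration range. Global H3K9Ac and H3K9me2 read by Western blot; run in duplicate.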

[6] = Permeability of the compound in PBS/EtOH buffer (70:30) incubated for 18 hrs by UV plate reader based PAMPA assay; format: ADME; settings: read-out: permeability
[7] = time hrs <=72, read-out: pGI50 (converted)

Chain of Histone deacetylase 1 (Q13547 whole entry): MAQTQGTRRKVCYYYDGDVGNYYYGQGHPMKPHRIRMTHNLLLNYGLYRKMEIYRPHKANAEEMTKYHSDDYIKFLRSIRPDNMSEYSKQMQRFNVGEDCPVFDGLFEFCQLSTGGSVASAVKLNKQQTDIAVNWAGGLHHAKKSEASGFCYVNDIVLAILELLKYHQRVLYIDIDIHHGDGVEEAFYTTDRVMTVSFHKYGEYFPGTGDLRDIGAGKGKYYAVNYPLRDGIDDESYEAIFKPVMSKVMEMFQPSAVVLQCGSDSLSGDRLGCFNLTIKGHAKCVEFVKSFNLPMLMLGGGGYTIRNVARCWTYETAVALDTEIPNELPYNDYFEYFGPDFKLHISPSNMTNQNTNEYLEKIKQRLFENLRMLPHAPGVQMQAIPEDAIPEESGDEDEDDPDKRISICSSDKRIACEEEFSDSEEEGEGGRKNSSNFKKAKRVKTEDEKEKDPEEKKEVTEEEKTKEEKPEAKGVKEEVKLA
Chain of DNA (cytosine-5)-methyltransferase 1 (P26358 whole entry): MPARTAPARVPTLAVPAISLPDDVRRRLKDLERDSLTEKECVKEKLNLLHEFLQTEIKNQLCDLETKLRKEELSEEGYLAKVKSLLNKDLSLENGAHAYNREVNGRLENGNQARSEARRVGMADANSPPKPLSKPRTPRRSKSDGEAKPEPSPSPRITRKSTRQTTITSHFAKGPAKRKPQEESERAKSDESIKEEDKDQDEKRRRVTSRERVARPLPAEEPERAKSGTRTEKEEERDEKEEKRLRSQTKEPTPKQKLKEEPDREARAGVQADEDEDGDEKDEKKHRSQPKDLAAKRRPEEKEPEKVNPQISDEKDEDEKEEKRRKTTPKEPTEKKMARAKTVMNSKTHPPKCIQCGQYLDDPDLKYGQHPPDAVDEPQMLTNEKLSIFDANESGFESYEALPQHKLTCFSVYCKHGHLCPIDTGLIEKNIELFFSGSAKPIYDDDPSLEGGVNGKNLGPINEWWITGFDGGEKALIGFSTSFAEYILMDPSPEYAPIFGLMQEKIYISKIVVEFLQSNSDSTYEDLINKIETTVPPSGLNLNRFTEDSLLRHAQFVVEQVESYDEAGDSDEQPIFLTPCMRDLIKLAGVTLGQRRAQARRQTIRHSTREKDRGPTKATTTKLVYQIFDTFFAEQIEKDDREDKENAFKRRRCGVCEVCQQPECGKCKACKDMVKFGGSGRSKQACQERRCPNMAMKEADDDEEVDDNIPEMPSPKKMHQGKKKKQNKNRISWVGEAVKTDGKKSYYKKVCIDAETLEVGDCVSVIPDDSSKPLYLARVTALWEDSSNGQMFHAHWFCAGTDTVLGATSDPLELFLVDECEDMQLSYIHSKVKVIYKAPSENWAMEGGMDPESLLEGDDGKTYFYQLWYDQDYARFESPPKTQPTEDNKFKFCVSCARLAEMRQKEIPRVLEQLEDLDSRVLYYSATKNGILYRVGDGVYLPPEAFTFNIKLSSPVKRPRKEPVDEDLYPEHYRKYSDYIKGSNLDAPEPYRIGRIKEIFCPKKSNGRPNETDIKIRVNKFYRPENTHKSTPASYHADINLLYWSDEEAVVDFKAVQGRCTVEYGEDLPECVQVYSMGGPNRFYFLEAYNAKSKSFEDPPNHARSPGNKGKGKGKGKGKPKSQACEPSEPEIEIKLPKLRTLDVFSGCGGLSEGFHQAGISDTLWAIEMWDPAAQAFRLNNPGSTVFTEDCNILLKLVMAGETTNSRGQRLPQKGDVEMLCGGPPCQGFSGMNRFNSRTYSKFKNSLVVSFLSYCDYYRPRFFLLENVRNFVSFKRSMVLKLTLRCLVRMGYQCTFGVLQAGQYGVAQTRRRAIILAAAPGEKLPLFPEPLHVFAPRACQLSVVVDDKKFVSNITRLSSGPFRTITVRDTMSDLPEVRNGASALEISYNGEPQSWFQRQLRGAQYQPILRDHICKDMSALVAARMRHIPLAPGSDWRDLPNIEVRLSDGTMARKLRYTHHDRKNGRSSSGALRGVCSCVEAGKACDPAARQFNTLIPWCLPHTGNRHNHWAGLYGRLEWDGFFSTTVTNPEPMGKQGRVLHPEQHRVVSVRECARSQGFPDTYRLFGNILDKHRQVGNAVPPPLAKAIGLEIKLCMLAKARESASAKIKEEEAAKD
Chain of Histone deacetylase 3/Nuclear receptor corepressor 2 (HDAC3/NCoR2) (O15379 whole entry): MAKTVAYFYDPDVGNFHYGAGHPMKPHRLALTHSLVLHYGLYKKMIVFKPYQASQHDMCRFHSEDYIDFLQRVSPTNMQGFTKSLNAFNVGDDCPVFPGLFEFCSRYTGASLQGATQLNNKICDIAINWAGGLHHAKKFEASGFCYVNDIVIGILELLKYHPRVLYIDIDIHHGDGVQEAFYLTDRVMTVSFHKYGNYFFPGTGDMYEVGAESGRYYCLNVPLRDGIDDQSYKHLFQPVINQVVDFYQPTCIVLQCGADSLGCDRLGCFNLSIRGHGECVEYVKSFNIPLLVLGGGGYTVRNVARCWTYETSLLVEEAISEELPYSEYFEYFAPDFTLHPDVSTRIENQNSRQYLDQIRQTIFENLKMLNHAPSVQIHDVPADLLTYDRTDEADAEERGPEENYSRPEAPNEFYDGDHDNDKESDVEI
Chain of Histone deacetylase 3/Nuclear receptor corepressor 2 (HDAC3/NCoR2) (Q9Y618 whole entry, further chain): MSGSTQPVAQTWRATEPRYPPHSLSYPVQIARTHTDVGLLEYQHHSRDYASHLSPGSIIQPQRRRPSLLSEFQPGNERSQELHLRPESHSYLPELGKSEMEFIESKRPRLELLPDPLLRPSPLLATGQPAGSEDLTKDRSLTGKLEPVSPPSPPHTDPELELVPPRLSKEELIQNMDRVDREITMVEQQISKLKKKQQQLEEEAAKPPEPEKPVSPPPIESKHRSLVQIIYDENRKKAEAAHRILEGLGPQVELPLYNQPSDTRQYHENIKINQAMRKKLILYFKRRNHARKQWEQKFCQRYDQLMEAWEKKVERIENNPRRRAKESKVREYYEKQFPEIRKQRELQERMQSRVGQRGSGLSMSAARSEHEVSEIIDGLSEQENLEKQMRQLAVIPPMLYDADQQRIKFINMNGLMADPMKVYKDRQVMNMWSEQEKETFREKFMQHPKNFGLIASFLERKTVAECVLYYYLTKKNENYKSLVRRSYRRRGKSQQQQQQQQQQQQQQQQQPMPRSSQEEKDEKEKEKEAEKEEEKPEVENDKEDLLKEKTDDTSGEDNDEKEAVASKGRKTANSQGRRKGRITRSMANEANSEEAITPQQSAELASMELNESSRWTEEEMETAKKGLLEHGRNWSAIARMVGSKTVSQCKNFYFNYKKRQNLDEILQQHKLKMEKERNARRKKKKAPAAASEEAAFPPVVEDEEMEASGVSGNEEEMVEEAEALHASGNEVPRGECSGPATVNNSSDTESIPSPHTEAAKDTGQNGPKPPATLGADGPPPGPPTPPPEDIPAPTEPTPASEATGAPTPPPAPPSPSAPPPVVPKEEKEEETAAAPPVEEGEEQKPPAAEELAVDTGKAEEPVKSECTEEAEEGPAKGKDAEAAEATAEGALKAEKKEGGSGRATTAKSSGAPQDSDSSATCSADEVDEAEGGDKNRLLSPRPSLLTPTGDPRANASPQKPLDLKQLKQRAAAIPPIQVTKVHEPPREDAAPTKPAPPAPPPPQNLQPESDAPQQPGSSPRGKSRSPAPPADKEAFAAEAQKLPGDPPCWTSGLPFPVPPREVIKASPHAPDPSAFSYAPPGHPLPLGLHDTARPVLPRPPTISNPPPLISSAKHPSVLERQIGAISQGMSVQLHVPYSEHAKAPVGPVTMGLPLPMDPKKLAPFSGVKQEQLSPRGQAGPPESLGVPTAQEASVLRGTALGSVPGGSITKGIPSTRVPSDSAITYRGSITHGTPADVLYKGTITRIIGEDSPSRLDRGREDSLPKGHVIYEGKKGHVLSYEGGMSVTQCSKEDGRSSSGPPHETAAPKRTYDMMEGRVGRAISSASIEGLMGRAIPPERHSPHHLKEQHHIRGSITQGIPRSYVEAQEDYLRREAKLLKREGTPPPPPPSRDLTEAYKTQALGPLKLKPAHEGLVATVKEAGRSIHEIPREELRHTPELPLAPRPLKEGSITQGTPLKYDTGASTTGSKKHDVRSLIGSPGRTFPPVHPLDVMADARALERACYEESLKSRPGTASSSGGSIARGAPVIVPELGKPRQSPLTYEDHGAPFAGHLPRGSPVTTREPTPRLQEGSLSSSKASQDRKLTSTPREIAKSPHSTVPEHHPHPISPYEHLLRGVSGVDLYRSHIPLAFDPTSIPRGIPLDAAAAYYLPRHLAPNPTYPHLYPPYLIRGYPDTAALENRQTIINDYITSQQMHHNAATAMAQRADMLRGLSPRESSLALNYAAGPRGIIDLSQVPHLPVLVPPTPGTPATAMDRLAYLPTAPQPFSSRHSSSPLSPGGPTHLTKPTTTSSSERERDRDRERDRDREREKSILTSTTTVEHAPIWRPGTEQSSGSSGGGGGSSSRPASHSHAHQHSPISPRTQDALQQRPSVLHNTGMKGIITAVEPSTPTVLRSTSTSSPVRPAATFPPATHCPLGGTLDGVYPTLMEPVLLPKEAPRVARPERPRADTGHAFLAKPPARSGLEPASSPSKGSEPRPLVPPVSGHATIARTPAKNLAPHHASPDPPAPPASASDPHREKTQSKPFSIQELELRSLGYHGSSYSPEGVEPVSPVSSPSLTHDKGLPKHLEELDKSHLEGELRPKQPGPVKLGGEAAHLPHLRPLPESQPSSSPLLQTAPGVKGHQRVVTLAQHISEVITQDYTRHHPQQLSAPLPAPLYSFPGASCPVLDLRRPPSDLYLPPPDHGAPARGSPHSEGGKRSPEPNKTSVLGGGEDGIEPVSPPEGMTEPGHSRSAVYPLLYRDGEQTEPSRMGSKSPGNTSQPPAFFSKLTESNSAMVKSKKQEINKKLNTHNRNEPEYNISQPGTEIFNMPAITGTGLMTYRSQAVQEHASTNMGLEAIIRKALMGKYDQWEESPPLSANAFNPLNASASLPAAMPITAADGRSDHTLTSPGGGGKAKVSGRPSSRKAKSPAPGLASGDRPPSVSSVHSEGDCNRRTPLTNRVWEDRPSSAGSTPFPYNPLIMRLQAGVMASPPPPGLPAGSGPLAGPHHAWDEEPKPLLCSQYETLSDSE

In the case of `COc1cc2c(NCC3CCN(C)CC3)cc(-c3ccc(C)o3)nc2cc1OCCCN1CCCC1`, the IC50 (Histone deacetylase 1) is reported as greater than 10000 nM, the IC50 (Histone deacetylase 2) is reported as greater than 10000 nM and the IC50 [1] is reported as greater than 10000 nM. The IC50 [2] was greater than 10000 nM, the GI50 (MM1.S; time hrs <=72, read-out: GI50) was 3840 nM and the GI50 (MM1.S; [7]) was 3800 nM. The LC50 (THLE-2) was 1300 nM and the pLC50 (THLE-2) was 5.89.

`COc1cc2nc(-c3ccc(C)o3)nc(NCC3CCN(c4ncc(C(=O)NO)cn4)CC3)c2cc1OC` showed an IC50 (Histone deacetylase 1) of 7 nM, an IC50 (Histone deacetylase 2) of 38 nM and an IC50 [1] of 21 nM. It also gave an IC50 [2] of 506 nM, an IC50 [3] greater than 10000 nM and an IC50 [4] greater than 10000 nM.

For `COc1cc2c(cc1OCCCN1CCCC1)N=C(N)C21CCC1`, the inhibition [5] was “Active”.

With `COc1cc2c(NCC3CCC(C(=O)NO)CC3)cc(-c3ccc(C)o3)nc2cc1OCCCN1CCCC1` (stereo not given) the IC50 (Histone deacetylase 1) was 22 nM, the IC50 (Histone deacetylase 2) was 159 nM and the IC50 [1] was 109 nM. It also gave an IC50 [2] of 34 nM, an IC50 [3] of 55 nM and an IC50 [4] of 531 nM. The GI50 (MM1.S; time hrs <=72, read-out: GI50) was greater than 10000 nM, the GI50 (MM1.S; [7]) was greater than 10000 nM and the LC50 (THLE-2) was 26100 nM. It also gave a pLC50 (THLE-2) of 4.58.

`COc1cc2nc(-c3ccc(C)o3)cc(NCc3ccc(C(=O)NO)cc3)c2cc1OC` gave an IC50 (Histone deacetylase 1) of 14 nM, an IC50 (Histone deacetylase 2) of 91 nM and an IC50 [1] of 44 nM. The IC50 [2] was 22 nM, the IC50 [3] was greater than 10000 nM and the IC50 [4] was 5400 nM. The GI50 (MM1.S; time hrs <=72, read-out: GI50) was 520 nM, the GI50 (MM1.S; [7]) was 525 nM and the LC50 (THLE-2) was 2330 nM. It also gave a pLC50 (THLE-2) of 5.63 and a Papp at 18 h [6] of 0.534 ×10⁻⁶ cm/s.

Compound `COc1cc2c(NC3CCN(C)CC3)cc(-c3ccc(C)o3)nc2cc1OCCCN1CCCC1` has an IC50 (Histone deacetylase 1) greater than 10000 nM, an IC50 (Histone deacetylase 2) greater than 10000 nM and an IC50 [1] greater than 10000 nM. It also gave an IC50 [2] greater than 10000 nM, a GI50 (MM1.S; time hrs <=72, read-out: GI50) of 1040 nM and a GI50 (MM1.S; [7]) of 1070 nM. For the same compound, the LC50 (THLE-2) was 1780 nM and the pLC50 (THLE-2) was 5.75.

For `COc1cc2nc(-c3ccc(C)o3)cc(NCC3CCC(C(=O)NO)CC3)c2cc1OC` (stereo not given), the IC50 (Histone deacetylase 1) was 38 nM, the IC50 (Histone deacetylase 2) was 274 nM and the IC50 [1] was 206 nM. It also gave an IC50 [2] of 41 nM, an IC50 [3] greater than 10000 nM and an IC50 [4] of 2850 nM. For the same compound, the GI50 (MM1.S; time hrs <=72, read-out: GI50) was 5830 nM, the GI50 (MM1.S; [7]) was 5750 nM and the LC50 (THLE-2) was 9600 nM. It also gave a pLC50 (THLE-2) of 5.02 and a Papp at 18 h [6] of 0.393 ×10⁻⁶ cm/s.
